Data from PMC6016630 (British Journal of Pharmacology, 2018).

How the values were obtained:
[1] = test system: synaptic transmission in acute slices of the rat PFC; test: Extracellular field potential; format: cell-based
Outline: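 PFC slices from male Sprague Dawley rats aged 5–6 weeks, cut in ice-cold ACSF (pH 7.4, 95% O2/5% CO2). Layer V fEPSPs (prelimbic/infralimbic) evoked by 100 μs pulses every 30 s to layers II–III. Drugs from DMSO, 0.05% final, applied 30–60 min after 30 min baseline. Amplitude as % of last 10 min baseline; 3–14 slices/group; paired t-test.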

cGMP in the PFC of mice = test: Determination of cGMP in mouse prefrontal cortex; format: in vivo; conditions: 30 min after p.o. administration, highest dose tested, P < 0.05
Outline: (§1)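 Adult male CD-1 mice, n = 8/group, dosed p.o. with vehicle (0.5% Natrosol, 0.01% Tween-80) or test compound. Killed by focused microwave brain irradiation 30 min later. PFC homogenized and centrifuged in 0.5 N HCl; supernatant assayed by ELISA. Detection limits: cGMP 0.02, cAMP 0.03 pmol·mg−1 tissue. One-way ANOVA, Dunnett's.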

male CD‐1 mice = test: T‐maze continuous alternation task, MK‐801‐induced memory impairment; format: in vivo, mouse; conditions: for time spent in the T‐maze vs. MK‐801/vehicle‐treated group: P > 0.05
Outline: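 Male CD-1 mice (about 28 g) on a reversed light cycle, tested in the dark phase in an enclosed, elevated T-maze under dim light (10 lux). MK-801 s.c. 30 min pre-test; test compound (0.1–75 mg·kg−1 p.o., Natrosol/Tween vehicle) given just after it. 14 trials in 14 min; mice completing <50% excluded. Reversal scaled: saline/vehicle 100%, MK-801/vehicle 0%. Kruskal–Wallis, Dunn's.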

cAMP in the PFC of mice = test: Determination of cAMP in mouse prefrontal cortex; format: in vivo; conditions: 30 min after p.o. administration, highest dose tested, P < 0.05
Outline: as §1

male Lister‐hooded rats = test: 5‐choice serial reaction time task; format: in vivo, rat
Outline: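 Food-restricted rats held at about 85% of free-feeding weight. Trained to criterion: ≥50 correct trials, ≥70% accuracy, ≤20% omissions (SD 0.7 s, ITI 5 s, LH 5 s). Ten challenge sessions with SD cut from 700 to 500 ms. Upper and lower 15% by mean accuracy taken as high/low performers, n = 9. Test compound in saline given i.p. 10 min pre-test. Repeated-measures ANOVA, Dunnett's.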

[2] = high‐performing rats, 3 mg·kg^−1, mean ± SEM
[3] = high‐performing rats, 6 mg·kg^−1, mean ± SEM
[4] = low‐performing rats, 3 mg·kg^−1, mean ± SEM
[5] = low‐performing rats, 6 mg·kg^−1, mean ± SEM

With CN1C(=O)c2c(nn(Cc3ccc(-c4cccc(F)n4)cc3)c2Nc2ccccc2)N2C1=N[C@@H]1CCC[C@@H]12 [ITI‐214] the “effect on fEPSP amplitude, compound alone” value ([1]; ITI‐214 per se) was “did not show any effects per se”, the “effect on forskolin‐induced fEPSP amplitude with activated PDE1” value ([1]; forskolin + thapsigargin + ITI‐214) was “rescued the reduced fEPSPs amplitudes” and the “PFC cGMP vs. vehicle” value (cGMP in the PFC of mice) was “significant increase”. For the same molecule, the “change in alternation of MK‐801‐treated mice” value (“change in alternation” below) (male CD‐1 mice; ITI‐214 0.1 mg·kg^−1 p.o., MK‐801 0.1 mg·kg^−1 s.c.) was 0%, the “change in alternation” value (male CD‐1 mice; ITI‐214 1 mg·kg^−1 p.o., MK‐801 0.1 mg·kg^−1 s.c.) was 13% and the “effect on alternation performance of MK‐801‐treated mice” value (male CD‐1 mice; ITI‐214 1 mg·kg^−1 p.o., P < 0.05 vs. MK‐801) was “statistically significant”. For the same molecule, the “change in alternation” value (male CD‐1 mice; ITI‐214 3 mg·kg^−1 p.o., MK‐801 0.1 mg·kg^−1 s.c.) was 12%, the “effect on alternation performance of MK‐801‐treated mice” value (male CD‐1 mice; ITI‐214 3 mg·kg^−1 p.o., P = 0.059 vs. MK‐801) was “trend towards a significant effect” and the “change in alternation” value (male CD‐1 mice; ITI‐214 10 mg·kg^−1 p.o., MK‐801 0.1 mg·kg^−1 s.c.) was 10%. The “change in alternation” value (male CD‐1 mice; ITI‐214 30 mg·kg^−1 p.o., MK‐801 0.1 mg·kg^−1 s.c.) was 7%, the “change in alternation” value (male CD‐1 mice; ITI‐214 75 mg·kg^−1 p.o., MK‐801 0.1 mg·kg^−1 s.c.) was 2% and the “recovery in cognitive performance” value (male CD‐1 mice; mice, ITI‐214 0.1 mg·kg^−1 p.o., MK‐801 0.1 mg·kg^−1 s.c.) was 1%. The “recovery in cognitive performance” value (male CD‐1 mice; mice, ITI‐214 1 mg·kg^−1 p.o., MK‐801 0.1 mg·kg^−1 s.c.) was 57%, the “recovery in cognitive performance” value (male CD‐1 mice; mice, ITI‐214 3 mg·kg^−1 p.o., MK‐801 0.1 mg·kg^−1 s.c.) was 51% and the “recovery in cognitive performance” value (male CD‐1 mice; mice, ITI‐214 10 mg·kg^−1 p.o., MK‐801 0.1 mg·kg^−1 s.c.) was 45%. The “recovery in cognitive performance” value (male CD‐1 mice; mice, ITI‐214 30 mg·kg^−1 p.o., MK‐801 0.1 mg·kg^−1 s.c.) was 32%, the “recovery in cognitive performance” value (male CD‐1 mice; mice, ITI‐214 75 mg·kg^−1 p.o., MK‐801 0.1 mg·kg^−1 s.c.) was 11% and the “time spent in the T‐maze vs. MK‐801/vehicle‐treated group” value (male CD‐1 mice; mice, ITI‐214 0.1–75 mg·kg^−1 p.o.) was “did not change”. For the same molecule, the “maximal effect, recovery in the cognitive function” value (male CD‐1 mice; mice, ITI‐214 p.o., MK‐801 0.1 mg·kg^−1) was “approximately 57%” and the “PFC cAMP vs. vehicle” value (cAMP in the PFC of mice) was “significant increase”.
C/C=C(/C)C(=O)O[C@H]1C(C)=C2[C@H]([C@@H]1OC(=O)CCCCCCC)[C@@](C)(OC(C)=O)C[C@H](OC(=O)CCC)[C@@]1(O)[C@H]2OC(=O)[C@@]1(C)O [thapsigargin] was tested, and the “effect on forskolin‐induced fEPSP amplitude” value ([1]; forskolin + thapsigargin (PDE1 activated via Ca^2+/calmodulin)) was “reduced fEPSPs amplitudes”.
For C[C@]12N[C@H](Cc3ccccc31)c1ccccc12 [MK‐801], the “overall time spent to complete the T‐maze task vs. control group” value (male CD‐1 mice; mice, MK‐801 0.075 mg·kg^−1 s.c., Figure S1a (SKF38393 study)) was “reduced”, the “spontaneous alternation vs. vehicle‐injected mice” value (male CD‐1 mice; mice, MK‐801 0.075 mg·kg^−1 s.c., P < 0.05) was “significant reduction” and the “overall time spent to complete the T‐maze task vs. control group” value (male CD‐1 mice; mice, MK‐801 0.1 mg·kg^−1 s.c., Figure S1b (ITI‐214 study)) was “reduced”. The “reduction of spontaneous alternation vs. vehicle‐injected mice” value (male CD‐1 mice; mice, MK‐801 0.1 mg·kg^−1 s.c., P < 0.05) was about 23%.
C=C[C@@]1(C)CC(=O)[C@]2(O)[C@@]3(C)[C@@H](O)CCC(C)(C)[C@@H]3[C@H](O)[C@H](OC(C)=O)[C@@]2(C)O1 [forskolin] was tested, and the “effect on fEPSPs” value ([1]; forskolin 0.1, 1, 10 μM) was “increased fEPSPs concentration‐dependently”.
In the case of Oc1cc2c(cc1O)C(c1ccccc1)CNCC2 (stereo not drawn) [SKF38393], the “effect on synaptic transmission (fEPSP amplitude)” value ([1]; SKF38393) was “increased synaptic transmission”, the “recovery in the cognitive performance” value (male CD‐1 mice; mice, SKF38393 4 mg·kg^−1 s.c., MK‐801 0.075 mg·kg^−1 s.c.) was 67% and the “recovery in the cognitive performance” value (male CD‐1 mice; mice, SKF38393 8 mg·kg^−1 s.c., MK‐801 0.075 mg·kg^−1 s.c.) was 43%. For the same molecule, the “effect on MK‐801‐induced deficits in spontaneous alternation” value (male CD‐1 mice; mice, SKF38393 8 mg·kg^−1 s.c., P > 0.05 vs. MK‐801 and vehicle) was “ineffective”, the “time spent in the T‐maze vs. MK‐801/vehicle‐treated group” value (male CD‐1 mice; mice, SKF38393 2, 4, 8 mg·kg^−1 s.c.) was “did not change” and the “effect on MK‐801‐induced deficits in spontaneous alternation” value (male CD‐1 mice; mice, SKF38393 2 and 4 mg·kg^−1 s.c., P < 0.05 vs. MK‐801) was “improved”. The “maximal effect, recovery in the cognitive function” value (male CD‐1 mice; mice, SKF38393 s.c., MK‐801 0.075 mg·kg^−1) was “approximately 67%”, the Correct latency (male Lister‐hooded rats; [2]) was 0.79 ± 0.02 s and the Omissions (male Lister‐hooded rats; [2]) was 11.24 ± 2.64 n. For the same molecule, the Perseverative responses (male Lister‐hooded rats; [2]) was 0.94 ± 0.26 n, the Premature responses (male Lister‐hooded rats; [2]) was 3.17 ± 0.72% and the Reward latency (male Lister‐hooded rats; [2]) was 1.24 ± 0.06 s. For the same molecule, the Correct latency (male Lister‐hooded rats; [3]) was 0.83 ± 0.03 s, the Omissions (male Lister‐hooded rats; [3]) was 21.65 ± 2.98 n and the Perseverative responses (male Lister‐hooded rats; [3]) was 1.06 ± 0.27 n. The Premature responses (male Lister‐hooded rats; [3]) was 1.97 ± 0.69 %, the Reward latency (male Lister‐hooded rats; [3]) was 1.27 ± 0.06 s and the enhancement of accuracy (male Lister‐hooded rats; high‐performing rats, SKF38393 3 or 6 mg·kg^−1 i.p., P > 0.05) was “but not high‐performing rats”. For the same molecule, the Correct latency (male Lister‐hooded rats; [4]) was 0.77 ± 0.02 s, the Omissions (male Lister‐hooded rats; [4]) was 10.61 ± 1.70 n and the Perseverative responses (male Lister‐hooded rats; [4]) was 0.83 ± 0.26 n. For the same molecule, the Premature responses (male Lister‐hooded rats; [4]) was 3.06 ± 0.27 %, the Reward latency (male Lister‐hooded rats; [4]) was 1.21 ± 0.04 s and the Correct latency (male Lister‐hooded rats; [5]) was 0.85 ± 0.03 s. It also gave an Omissions (male Lister‐hooded rats; [5]) of 17.74 ± 2.58 n, a Perseverative responses (male Lister‐hooded rats; [5]) of 0.67 ± 0.20 n and a Premature responses (male Lister‐hooded rats; [5]) of 2.15 ± 0.49 %. It also gave a Reward latency (male Lister‐hooded rats; [5]) of 1.31 ± 0.06 s.
